In ChEMBL document CHEMBL4411320, “Synthesis and anti-HCV activity of β-d-2'-deoxy-2'-α-chloro-2'-β-fluoro and β-d-2'-deoxy-2'-α-bromo-2'-β-fluoro nucleosides and their phosphoramidate prodrugs” (Bioorg Med Chem, 2019):

Columns and labels:
[1] = system: PBMC; test: (§1) Cytotoxicity against human PBMC after 6 days by trypan blue exclusion method; format: cell-based; conditions: pbmc, 144 h
[2] = system: CCRF-CEM; test: (§2) Cytotoxicity against human CEM cells after 6 days by trypan blue exclusion method; format: cell-based; conditions: ccrf-cem, 144 h
[3] = system: Vero; test: (§3) Cytotoxicity against African green monkey Vero cells after 3 days by hemocytometric method; format: cell-based; conditions: chlorocebus sabaeus, vero, 72 h
[4] = system: Huh-7; test: (§4) Cytotoxicity against human HuH7 cells assessed as reduction in rRNA levels after 5 days by RT-PCR analysis; format: cell-based; conditions: huh-7, 120 h
Method in brief: (§5)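 Huh-7 cells carrying a genotype 1b subgenomic HCV replicon were exposed to compounds at concentrations […]. Total RNA was then extracted and amplified to quantify both replicon HCV RNA (antiviral read-out) and cellular ribosomal RNA (cytotoxicity read-out), in the same cultures at the same time.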

[5] = system: Hepatitis C virus; test: Antiviral activity against HCV genotype 1b subgenomic replicon infected in human HuH7 clone B cells assessed as inhibition of viral RNA replication after 5 days by RT-PCR method; format: functional, organism-based, Hepacivirus hominis; conditions: subtype 1b, Huh-7, 120 h; method in brief: as §5
[6] = as §3; format: cell-based; conditions: chlorocebus sabaeus, Vero cells
[7] = as §1; format: cell-based; conditions: PBMC
[8] = as §2; format: cell-based, CCRF-CEM; conditions: CEM cells
[9] = as §4; format: cell-based, Huh-7; conditions: HuH7 cells; method in brief: as §5

SMILES | CC50 [1] [µM] | CC50 [2] [µM] | CC50 [3] [µM] | CC50 [4] [µM] | EC50 [5] [µM] | EC90 [5] [µM] | CC50 at 72 h [6] [µM] | CC50 at 144 h [7] [µM] | CC50 at 144 h [8] [µM] | CC50 at 120 h [9] [µM]
Nc1ccn([C@@H]2O[C@H](CO)[C@@H](O)[C@@]2(F)Cl)c(=O)n1 | 9.3 | 11 | 63 | 12 | > 10 | – | – | – | – | –
O=c1ccn([C@@H]2O[C@H](CO)[C@@H](O)[C@@]2(F)Cl)c(=O)[nH]1 | > 100 | > 100 | > 100 | > 100 | > 10 | > 10 | – | – | – | –
Nc1ncnc2c1ncn2[C@@H]1O[C@H](CO)[C@@H](O)[C@@]1(F)Cl | > 100 | > 100 | > 100 | > 100 | > 10 | – | – | – | – | –
Nc1nc2c(ncn2[C@@H]2O[C@H](CO)[C@@H](O)[C@@]2(F)Cl)c(=O)[nH]1 | > 100 | > 100 | > 100 | > 100 | > 10 | > 10 | – | – | – | –
CC(C)OC(=O)[C@H](C)N[P@](=O)(OC[C@H]1O[C@@H](n2cnc3c(=O)[nH]c(N)nc32)[C@](F)(Br)[C@@H]1O)Oc1ccccc1 | > 100 | > 100 | > 100 | > 100 | > 10 | > 10 | – | – | – | –
O=c1ccn([C@@H]2O[C@H](CO)[C@@H](O)[C@@]2(F)Br)c(=O)[nH]1 | > 100 | > 100 | > 100 | > 100 | > 10 | > 10 | – | – | – | –
Nc1nc2c(ncn2[C@@H]2O[C@H](CO)[C@@H](O)[C@@]2(F)Br)c(=O)[nH]1 | > 100 | > 100 | > 100 | > 100 | > 10 | – | – | – | – | –
Nc1ccn([C@@H]2O[C@H](CO)[C@@H](O)[C@@]2(F)Br)c(=O)n1 | > 100 | 3.2 | 2.9 | 2.9 | 5.1 | > 10 | – | – | – | –
Nc1ncnc2c1ncn2[C@@H]1O[C@H](CO)[C@@H](O)[C@@]1(F)Br | > 100 | > 100 | > 100 | > 100 | > 10 | – | – | – | – | –
CC(C)OC(=O)[C@H](C)NP(=O)(OC[C@H]1O[C@@H](n2cnc3c(N)ncnc32)[C@](F)(Br)[C@@H]1O)Oc1ccccc1 (mixture of isomers) | 19 | 29 | 71 | 6.9 | > 10 | – | – | – | – | –
CC(C)OC(=O)[C@H](C)NP(=O)(OC[C@H]1O[C@@H](n2ccc(=O)[nH]c2=O)[C@](F)(Cl)[C@@H]1O)Oc1ccccc1 (mixture of isomers) | > 100 | 90 | > 100 | 1.3 | 0.9 | 3.7 | – | – | – | –
CC(C)OC(=O)[C@H](C)NP(=O)(OC[C@H]1O[C@@H](n2cnc3c(N)ncnc32)[C@](F)(Cl)[C@@H]1O)Oc1ccccc1 (mixture of isomers) | 26 | 15 | > 100 | 1.6 | 2.7 | ≥ 10 | – | – | – | –
CC(C)OC(=O)[C@H](C)NP(=O)(OC[C@H]1O[C@@H](n2ccc(=O)[nH]c2=O)[C@](F)(Br)[C@@H]1O)Oc1ccccc1 (mixture of isomers) | – | – | – | 8 | 0.4 | 2 | > 100 | – | – | –
CC(C)OC(=O)[C@H](C)NP(=O)(OC[C@H]1O[C@@H](n2ccc(N)nc2=O)[C@](F)(Br)[C@@H]1O)Oc1ccccc1 (mixture of isomers) | > 100 | > 100 | > 100 | 6.8 | 2.4 | ≥ 10 | – | – | – | –
CC(C)OC(=O)[C@H](C)NP(=O)(OC[C@H]1O[C@@H](n2ccc(N)nc2=O)[C@](F)(Cl)[C@@H]1O)Oc1ccccc1 (mixture of isomers) | > 100 | > 100 | > 100 | 23 | 0.7 | 3.4 | – | – | – | –
CC(C)OC(=O)[C@H](C)NP(=O)(OC[C@H]1O[C@@H](n2cnc3c(=O)[nH]c(N)nc32)[C@](F)(Cl)[C@@H]1O)Oc1ccccc1 (mixture of isomers) | > 100 | 84 | > 100 | > 100 | > 10 | – | – | – | – | –
CC(C)OC(=O)[C@H](C)N[P@](=O)(OC[C@H]1O[C@@H](n2ccc(=O)[nH]c2=O)[C@](C)(F)[C@@H]1O)Oc1ccccc1 [SOFOSBUVIR] | – | – | – | – | 0.05 | 0.37 | > 100 | > 100 | > 100 | > 100
